The source made the active and inactive calls. No cut-off for these calls is given here.
Key:
[1] = Induction of [32P]-labeled 49-mer oligonucleotide duplex DNA 12 with GNC sequence at terminus (unknown origin) interstrand cross-linking at 50 uM after 16 hrs by PAGE in presence of H2O2
Method in brief: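 32P-labelled 12a (1.0 μM) annealed with 1.5 equiv of 12b in 10 mM potassium phosphate pH 7 / 100 mM NaCl (65 °C for 3 min, then slow cooling). Duplex incubated with compound (final 1 μM–5 mM), with or without H2O2, in NaCl and potassium phosphate pH 8 at room temperature for 16 h. Quenched in formamide; 20% denaturing PAGE.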

[2] = Induction of [32P]-labeled 49-mer oligonucleotide duplex DNA 12 interstrand cross-linking (unknown origin) at purine nucleotide site using compound radiolabeled at 5' of 12b in phosphate buffer at pH 7 at 90 degC after 30 mins by PAGE
[3] = Induction of [32P]-labeled 49-mer oligonucleotide duplex DNA 12 interstrand cross-linking (unknown origin) at purine nucleotide site using compound radiolabeled at 3' of 12a at 90 deg C after 30 mins by PAGE in presence of piperidine
[4] = Induction of [32P]-labeled 49-mer oligonucleotide duplex DNA 12 interstrand cross-linking (unknown origin) at purine nucleotide site using compound radiolabeled at 5' of 12a at 90 deg C after 30 mins by PAGE in presence of piperidine
Method in brief: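 Cross-linked duplex, with strand 12a 32P-labelled at the 5′ end, heated at 90 °C either in phosphate buffer pH 7.0 or in 1.0 M piperidine. Cleavage sites were assigned by denaturing PAGE against G + A sequencing and Fe·EDTA markers.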

BT-549 = test: Cytotoxicity against human BT549 cells after 48 hrs by SRB assay; assay type: functional; conditions: BT-549, 48 h
Method in brief: (§1)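 GI50 was determined in the NCI Developmental Therapeutics Program in vitro 60-line cancer screen. Tumour lines were maintained in RPMI 1640 containing 5% FBS and 2 mM L-glutamine. Cells were inoculated at 5000–40 000 cells/well according to each line's doubling time before drug exposure.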

HOP-92 = test: Cytotoxicity against human HOP92 cells after 48 hrs by SRB assay; assay type: functional; conditions: HOP-92, 48 h; method in brief: as §1
MDA-MB-231 = test: Cytotoxicity against human MDA-MB-231 cells after 48 hrs by SRB assay; assay type: functional; conditions: MDA-MB-231, 48 h
Method in brief: (§2)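 GI50 from the NCI Developmental Therapeutics Program in vitro human tumor cell screen. Cell lines were maintained in RPMI 1640 with 5% fetal bovine serum and 2 mM L-glutamine. They were seeded at 5000–40 000 cells/well, depending on each line's doubling time, then exposed to drug for 48 h at 37 °C, 5% CO2.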

HOP-62 = test: Cytotoxicity against human HOP62 cells after 48 hrs by SRB assay; assay type: functional; conditions: HOP-62, 48 h; method in brief: as §1
SW-620 = test: Cytotoxicity against human SW620 cells after 48 hrs by SRB assay; assay type: functional; conditions: SW-620, 48 h
Method in brief: (§3)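 GI50 from the NCI-60 DTP human tumour line screen. Lines grown in RPMI 1640 with 5% fetal bovine serum and 2 mM L-glutamine, plated at 5000–40 000 cells/well according to doubling time. Incubated 48 h at 37 °C, 5% CO2.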

K562 = test: Cytotoxicity against human K562 cells after 48 hrs by SRB assay; assay type: functional; conditions: K562, 48 h; method in brief: as §1
PC-3 = test: Cytotoxicity against human PC3 cells after 48 hrs by SRB assay; assay type: functional; conditions: PC-3, 48 h; method in brief: as §2
[5] = Cytotoxicity against human OVCAR5 cells after 48 hrs by SRB assay; assay type: functional; conditions: OVCAR-5, 48 h; method in brief: as §2
Malme-3M = test: Cytotoxicity against human MALME-3M cells after 48 hrs by SRB assay; assay type: functional; method in brief: as §1
HCC 2998 = test: Cytotoxicity against human HCC2998 cells after 48 hrs by SRB assay; assay type: functional; conditions: HCC 2998, 48 h; method in brief: as §1
A549 = test: Cytotoxicity against human A549 cells after 48 hrs by SRB assay; assay type: functional; conditions: A549, 48 h; method in brief: as §1
ACHN = test: Cytotoxicity against human ACHN cells after 48 hrs by SRB assay; assay type: functional; method in brief: as §1
[6] = Cytotoxicity against human OVCAR8 cells after 48 hrs by SRB assay; assay type: functional; conditions: OVCAR-8, 48 h; method in brief: as §2
KM12 = test: Cytotoxicity against human KM12 cells after 48 hrs by SRB assay; assay type: functional; conditions: KM12, 48 h; method in brief: as §1
NCI-H460 = test: Cytotoxicity against human NCI-H460 cells after 48 hrs by SRB assay; assay type: functional; conditions: NCI-H460, 48 h; method in brief: as §2
[7] = Cytotoxicity against human UO31 cells after 48 hrs by SRB assay; assay type: functional; conditions: UO-31, 48 h; method in brief: as §3
DU-145 = test: Cytotoxicity against human DU145 cells after 48 hrs by SRB assay; assay type: functional; conditions: DU-145, 48 h; method in brief: as §1
SF-539 = test: Cytotoxicity against human SF539 cells after 48 hrs by SRB assay; assay type: functional; conditions: SF-539, 48 h; method in brief: as §2
[8] = Cytotoxicity against human EKVX cells after 48 hrs by SRB assay; assay type: functional; method in brief: as §1
SNB-19 = test: Cytotoxicity against human SNB19 cells after 48 hrs by SRB assay; assay type: functional; conditions: SNB-19, 48 h; method in brief: as §3
[9] = Cytotoxicity against human HCT15 cells after 48 hrs by SRB assay; assay type: functional; conditions: HCT-15, 48 h; method in brief: as §1
NCI-H522 = test: Cytotoxicity against human NCI-H522 cells after 48 hrs by SRB assay; assay type: functional; conditions: NCI-H522, 48 h; method in brief: as §2
SF-268 = test: Cytotoxicity against human SF268 cells after 48 hrs by SRB assay; assay type: functional; conditions: SF-268, 48 h; method in brief: as §2
SN12C = test: Cytotoxicity against human SN12C cells after 48 hrs by SRB assay; assay type: functional; method in brief: as §2
NCI-H322M = test: Cytotoxicity against human NCI-H322M cells after 48 hrs by SRB assay; assay type: functional; method in brief: as §2
SK-OV-3 = test: Cytotoxicity against human SKOV3 cells after 48 hrs by SRB assay; assay type: functional; conditions: SK-OV-3, 48 h; method in brief: as §2
RXF 393 = test: Cytotoxicity against human RXF393 cells after 48 hrs by SRB assay; assay type: functional; conditions: RXF 393, 48 h; method in brief: as §2
[10] = Cytotoxicity against human Hs578T cells after 48 hrs by SRB assay; assay type: functional; conditions: Hs-578T; method in brief: as §1
NCI-H23 = test: Cytotoxicity against human NCI-H23 cells after 48 hrs by SRB assay; assay type: functional; conditions: NCI-H23, 48 h; method in brief: as §2
MCF7 = test: Cytotoxicity against human MCF7 cells after 48 hrs by SRB assay; assay type: functional; conditions: MCF7, 48 h; method in brief: as §1
M14 = test: Cytotoxicity against human M14 cells after 48 hrs by SRB assay; assay type: functional; conditions: M14, 48 h; method in brief: as §1
[11] = Cytotoxicity against human OVCAR3 cells after 48 hrs by SRB assay; assay type: functional; conditions: OVCAR-3, 48 h; method in brief: as §2
HL-60(TB) = test: Cytotoxicity against human HL-60(TB) cells after 48 hrs by SRB assay; assay type: functional; conditions: HL-60, 48 h; method in brief: as §1
T47D = test: Cytotoxicity against human T47D cells after 48 hrs by SRB assay; assay type: functional; method in brief: as §3
U-251 = test: Cytotoxicity against human U251 cells after 48 hrs by SRB assay; assay type: functional; conditions: U-251, 48 h; method in brief: as §3
HT-29 = test: Cytotoxicity against human HT-29 cells after 48 hrs by SRB assay; assay type: functional; conditions: HT-29, 48 h; method in brief: as §1

Compound | Activity [1] | Activity [2] | Activity [3] | Activity [4] | GI50 (BT-549) | GI50 (HOP-92) | GI50 (MDA-MB-231) | GI50 (HOP-62) | GI50 (SW-620) | GI50 (K562) | GI50 (PC-3) | GI50 [5] | GI50 (Malme-3M) | GI50 (HCC 2998) | GI50 (A549) | GI50 (ACHN) | GI50 [6] | GI50 (KM12) | GI50 (NCI-H460) | GI50 [7] | also measured
CC1(C)OB(c2ccc(N(CCBr)CCOS(C)(=O)=O)cc2)OC1(C)C | 3% | Active | Active | Active |  |  |  |  |  |  |  |  |  |  |  |  |  |  |  |  | 
CC1(C)OB(c2ccc(N(CCCl)CCOS(C)(=O)=O)cc2)OC1(C)C | 3% | Active | Active | Active | 12 µM | 11.5 µM | 22.1 µM | 8.85 µM | 11.9 µM | 19 µM | 15.1 µM | 22.9 µM | 14 µM | 14.6 µM | 4.98 µM | 3.03 µM | 8.2 µM | 25.8 µM | 0.49 µM | 6.18 µM | GI50 (DU-145): 4.52 µM; GI50 (SF-539): 4.83 µM; GI50 [8]: 24.5 µM; GI50 (SNB-19): 10.2 µM; GI50 [9]: 13.5 µM; GI50 (NCI-H522): 5.99 µM; GI50 (SF-268): 5.39 µM; GI50 (SN12C): 4.4 µM; GI50 (NCI-H322M): 28.2 µM; GI50 (SK-OV-3): 8.96 µM; GI50 (RXF 393): 5.71 µM; GI50 [10]: 24.1 µM; GI50 (NCI-H23): 4.7 µM; GI50 (MCF7): 4.44 µM; GI50 (M14): 5.68 µM; GI50 [11]: 13.4 µM; GI50 (HL-60(TB)): 3.88 µM; GI50 (T47D): 8.49 µM; GI50 (U-251): 0.7 µM; GI50 (HT-29): 14.6 µM
CC1(C)OB(c2ccc(N(CCCl)CCCl)cc2)OC1(C)C | 3% | Active | Active | Active | 10.5 µM | 9.24 µM | 16.5 µM | 10.9 µM | 11.3 µM | 17.2 µM | 14.3 µM | 21.6 µM | 17.5 µM | 14.9 µM | 2.69 µM | 3.64 µM | 7.83 µM | 14.9 µM | 0.33 µM | 5.78 µM | GI50 (DU-145): 4.25 µM; GI50 (SF-539): 5.7 µM; GI50 [8]: 18.6 µM; GI50 (SNB-19): 8.06 µM; GI50 [9]: 13.2 µM; GI50 (NCI-H522): 6.59 µM; GI50 (SF-268): 4.61 µM; GI50 (SN12C): 4.11 µM; GI50 (NCI-H322M): 14.7 µM; GI50 (SK-OV-3): 8.03 µM; GI50 (RXF 393): 10.3 µM; GI50 [10]: 26.2 µM; GI50 (NCI-H23): 4.57 µM; GI50 (MCF7): 4.12 µM; GI50 (M14): 5.1 µM; GI50 [11]: 14.6 µM; GI50 (HL-60(TB)): 4.66 µM; GI50 (T47D): 10.7 µM; GI50 (U-251): 3.75 µM; GI50 (HT-29): 13.8 µM

— ChEMBL document CHEMBL3286203, “Reactive oxygen species (ROS) inducible DNA cross-linking agents and their effect on cancer cells and normal lymphocytes” (J Med Chem, 2014)
